From ChEMBL document CHEMBL3400032 (Bioorg Med Chem, 2015)
Calls of active or inactive are those of the source. The rule behind the calls is not given here.

Key:
Rattus norvegicus [1] = assay: AUC in rat assessed as 2-(3-aminopiperidin-1-yl)-3-(2-chloro-5-fluorobenzyl)-5-methyl-4-oxo-4,5-dihydro-3H-imidazo[4,5-c]quinoline-7-carboxylic acid level at 10 mg/kg, po; type: ADME, organism-based, Plasma; parameters: dose 10 mg/kg, route oral; conditions: in vivo
[2] = Drug metabolism in Sprague-Dawley rat liver S9 fraction assessed as compound remaining at 1 uM after 30 mins by HPLC/MS/MS analysis relative to control; type: ADME, subcellular; conditions: read-out: Stability
Summary of the method: (§1)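 Test compound at 1 µM final, incubated 30 min at 37 °C in serum, or in S9 mix (50 mM potassium phosphate pH 7.4, 3 mM NADPH, 1 mg protein/mL pooled male SD rat or human liver S9). Preincubated 5 min at 37 °C, compound added in acetonitrile–water (1:1), stopped with ice-cold acetonitrile, centrifuged, filtered, parent and carboxylate hydrolysate quantified by HPLC-MS/MS.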

Rattus norvegicus [3] = assay: Oral bioavailability in rat assessed as 2-(3-aminopiperidin-1-yl)-3-(2-chloro-5-fluorobenzyl)-5-methyl-4-oxo-4,5-dihydro-3H-imidazo[4,5-c]quinoline-7-carboxylic acid level at 10 mg/kg; type: ADME, organism-based; conditions: in vivo
[4] = Solubility of the compound at pH 5.5; type: physicochemical; conditions: buffer
[5] = Permeability of the compound at pH 5 by PAMPA; type: ADME; conditions: read-out: permeability
[6] = Drug metabolism in rat serum assessed as compound remaining at 1 uM after 30 mins by HPLC/MS/MS analysis relative to control; type: ADME, cell-free; conditions: read-out: Stability; summary of the method: as §1
[7] = Drug metabolism in human serum assessed as compound remaining at 1 uM after 30 mins by HPLC/MS/MS analysis relative to control; type: ADME, cell-free; conditions: read-out: Stability; summary of the method: as §1
[8] = Permeability of the compound at pH 7.4 by PAMPA; type: ADME; conditions: read-out: permeability
[9] = Drug metabolism in human liver S9 fraction assessed as compound remaining at 1 uM after 30 mins by HPLC/MS/MS analysis relative to control; type: ADME, subcellular; conditions: read-out: Stability; summary of the method: as §1
[10] = Solubility of the compound at pH 7.4; type: physicochemical; conditions: buffer
[11] = Solubility of the compound at pH 2.5; type: physicochemical; conditions: buffer
Rattus norvegicus [12] = assay: Cmax in rat assessed as 2-(3-aminopiperidin-1-yl)-3-(2-chlorobenzyl)-5-methyl-4-oxo-4,5-dihydro-3H-imidazo[4,5-c]quinoline-8-carboxylic acid level at 20 mg/kg, po; type: ADME, organism-based; parameters: dose 20 mg/kg, route oral; conditions: in vivo
Rattus norvegicus [13] = assay: AUC in rat assessed as 2-(3-aminopiperidin-1-yl)-3-(2-chlorobenzyl)-5-methyl-4-oxo-4,5-dihydro-3H-imidazo[4,5-c]quinoline-8-carboxylic acid level at 20 mg/kg, po; type: ADME, organism-based, Plasma; parameters: dose 20 mg/kg, route oral; conditions: in vivo
Rattus norvegicus [14] = assay: Oral bioavailability in rat assessed as 2-(3-aminopiperidin-1-yl)-3-(2-chlorobenzyl)-5-methyl-4-oxo-4,5-dihydro-3H-imidazo[4,5-c]quinoline-8-carboxylic acid level at 20 mg/kg; type: ADME, organism-based; conditions: in vivo
Rattus norvegicus [15] = assay: In vivo inhibition of DPP4 in Sprague-Dawley rat at 3 mg/kg, po after 10 hrs; type: functional
Summary of the method: (§2)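 Male SD rats, 11 weeks, fasted 24 h before predose sampling and throughout; single oral gavage 3 mg/kg. Blood taken −0.5, 1, 2, 4, 6, 10, 24 h. Plasma DPP-4 activity: Gly-Pro-MCA substrate, HEPES/NaCl/MgCl2 buffer pH 7.8, stopped with 5% acetic acid after 20 min, AMC fluorescence 360/460 nm against AMC standard curve; duplicates, background-subtracted, mU/mL plasma.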

[16] = Drug metabolism in human liver S9 fraction assessed as 2-(3-aminopiperidin-1-yl)-3-(2-chlorobenzyl)-5-methyl-4-oxo-4,5-dihydro-3H-imidazo[4,5-c]quinoline-8-carboxylic acid formation at 1 uM after 30 mins by HPLC/MS/MS analysis relative to control; type: ADME, subcellular; conditions: s9, 0.5 h; summary of the method: as §1
[17] = Drug metabolism in Sprague-Dawley rat liver S9 fraction assessed as 2-(3-aminopiperidin-1-yl)-3-(2-chlorobenzyl)-5-methyl-4-oxo-4,5-dihydro-3H-imidazo[4,5-c]quinoline-8-carboxylic acid formation at 1 uM after 30 mins by HPLC/MS/MS analysis relative to control; type: ADME, subcellular; conditions: s9, 0.5 h; summary of the method: as §1
Rattus norvegicus [18] = assay: Tmax in rat assessed as 2-(3-aminopiperidin-1-yl)-3-(2-chlorobenzyl)-5-methyl-4-oxo-4,5-dihydro-3H-imidazo[4,5-c]quinoline-8-carboxylic acid level at 20 mg/kg, po; type: ADME, organism-based; parameters: dose 20 mg/kg, route oral; conditions: in vivo
Rattus norvegicus [19] = assay: Reduction of blood glucose level in Zucker fatty rat model at 1 mg/kg, po by OGTT analysis; type: functional, organism-based; parameters: dose 1 mg/kg
Plasma = assay: Plasma concentration in rat at 20 mg/kg, po; type: ADME, organism-based; parameters: dose 20 mg/kg, route oral; conditions: in vivo
Summary of the method: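 Rats dosed orally with prodrug; plasma levels of prodrug and carboxylate active metabolite measured over time, limit of quantification 1.0 ng/mL.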

Serum [20] = assay: Drug metabolism in rat serum assessed as 2-(3-aminopiperidin-1-yl)-3-(2-chlorobenzyl)-5-methyl-4-oxo-4,5-dihydro-3H-imidazo[4,5-c]quinoline-8-carboxylic acid formation at 1 uM after 30 mins by HPLC/MS/MS analysis relative to control; type: ADME, cell-free; conditions: 0.5 h; summary of the method: as §1
Serum [21] = assay: Drug metabolism in human serum assessed as 2-(3-aminopiperidin-1-yl)-3-(2-chlorobenzyl)-5-methyl-4-oxo-4,5-dihydro-3H-imidazo[4,5-c]quinoline-8-carboxylic acid formation at 1 uM after 30 mins by HPLC/MS/MS analysis relative to control; type: ADME, cell-free; conditions: 0.5 h; summary of the method: as §1
Rattus norvegicus [22] = assay: In vivo inhibition of DPP4 in Sprague-Dawley rat at 3 mg/kg, po after 1 hr; type: functional; summary of the method: as §2
Rattus norvegicus [23] = assay: Reduction of blood glucose level in po dosed Zucker fatty rat model by OGTT analysis; type: functional, organism-based

Row | remaining at 0.5 h, 1 µM [2] [%] | solubility [4] [µg/mL] | Papp [5] [nm/s] | remaining at 0.5 h, 1 µM [6] [%] | remaining at 0.5 h, 1 µM [7] [%] | Papp [8] [nm/s] | remaining at 0.5 h, 1 µM [9] [%] | solubility [10] [µg/mL] | solubility [11] [µg/mL] | Structure (SMILES) | also measured
1 | 3.6 | 1 | 158 | < 0.5 | < 0.5 | 159 | 13 | < 1 | 47 | Cc1oc(=O)oc1COC(=O)c1ccc2c3nc(N4CCC[C@@H](N)C4)n(Cc4cc(F)ccc4Cl)c3c(=O)n(C)c2c1.Cl | AUC (Rattus norvegicus [1]): 0.0439 µg·h/mL; F (Rattus norvegicus [3]): 4.8%
2 | < 0.5 | 3 | 103 | < 0.5 | < 0.5 | 121 | 7.8 | < 1 | 210 | Cc1oc(=O)oc1COC(=O)c1ccc2c(c1)c1nc(N3CCC[C@@H](N)C3)n(Cc3ccccc3Cl)c1c(=O)n2C.Cl | Cmax (Rattus norvegicus [12]): 0.0941 µg/mL; AUC (Rattus norvegicus [13]): 0.728 µg·h/mL; F (Rattus norvegicus [14]): 35%; inhibition in vivo at 3 mg/kg (Rattus norvegicus [15]): 64%; Drug metabolism [16]: metabolite_detected; Drug metabolism [17]: metabolite_detected; Tmax (Rattus norvegicus [18]): 2 h; Activity (Rattus norvegicus [19]): Active; Cp (Plasma): < 0.001 µg/mL; Drug metabolism (Serum [20]): metabolite_detected; Drug metabolism (Serum [21]): metabolite_detected; inhibition in vivo at 3 mg/kg (Rattus norvegicus [22]): 87%; Activity (Rattus norvegicus [23]): Dose-dependent effect
